Data as given in article PMC7415440 (Drug Design, Development and Therapy, 2020).

Tests used:
[1] = SAD study safety and tolerability assessment; assay type: in vivo, human; settings: for Number of Subjects with AEs (%) / Number of Subjects with Drug Related AEs (% total): 6 subjects
Summary of the method: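 Randomised, double-blind, placebo-controlled trial in healthy Korean males (active:placebo 6:2 per group), single iv infusion in normal saline over 0.5 h at 35–600 mg. Dose escalation was decided by the DSMB. Subjects were in-house days 1–2, revisited day 3, and had follow-up 7 days post-dose. Monitoring covered vital signs, 12-lead ECG, haematology, chemistry, urinalysis, physical exams and AEs, with relationship to drug assigned.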

[2] = system: regulatory T cells (Tregs) in peripheral blood mononuclear cells (PBMCs); settings: PBMCs incubated for 24 h with high-dose JPI-289; cited from earlier work
Single ascending dose = assay type: in vivo, human; settings: for Tmax: max]
Summary of the method: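 Single 0.5 h iv infusion in saline. Plasma sampled predose to 48 h, stored −70°C; urine collected in intervals to 24 h with volumes. Validated HPLC-MS/MS, deuterated internal standard, positive ESI MRM m/z 344.3→201.2. Plasma range 1–3000 or 10–30,000 ng/mL and urine 5–15,000 or 50–150,000 ng/mL, by dose group. Noncompartmental analysis on actual times; AUCinf = AUClast + Clast/λz; CLR = Ae/AUClast.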

[3] = rats, 4-week GLP toxicology study; cited from earlier work
[4] = single iv dose, n=40, number of subjects [cases]
[5] = single iv 35 mg over 0.5 h, n=6, mean (SD)
[6] = single iv 75 mg over 0.5 h, n=6, mean (SD)
[7] = single iv 150 mg over 0.5 h, n=6, mean (SD)
[8] = single iv 300 mg over 0.5 h, n=6, mean (SD)
[9] = single iv 600 mg over 0.5 h, n=6, mean (SD)
[10] = single iv, all doses 35-600 mg, Total n=30, mean (SD)

CCOc1cc(CN2CCOCC2)cc2[nH]c(=O)c3c(c12)NCCC3.Cl.Cl.O.O [JPI-289]
intensity of AEs ([1]; SAD): mild in intensity | abnormalities in laboratory tests, physical examinations, vital signs, or electrocardiograms ([1]; SAD and MAD): No clinically significant abnormalities | intensity of AEs ([1]; SAD and MAD studies together): all mild in intensity | maximum tolerated dose ([1]; SAD, decided by DSMB, dizziness as dose-limiting toxicity): 600 mg | tolerability ([1]; SAD, dose range 35–600 mg): well tolerated | serious AEs ([1]; entire course of the study (SAD and MAD)): No serious AEs occurred | Number of Subjects with AEs (%) ([1]; single iv dose 35 mg): 3 (50.0) | Number of Subjects with Drug Related AEs (% total) ([1]; single iv dose 35 mg): 1 (16.7) | Number of Subjects with AEs (%) ([1]; single iv dose 75 mg): 0 (0.0) | Number of Subjects with Drug Related AEs (% total) ([1]; single iv dose 75 mg): 0 (0.0) | Number of Subjects with AEs (%) ([1]; single iv dose 150 mg): 0 (0.0) | Number of Subjects with Drug Related AEs (% total) ([1]; single iv dose 150 mg): 0 (0.0) | Number of Subjects with AEs (%) ([1]; single iv dose 300 mg): 0 (0.0) | Number of Subjects with Drug Related AEs (% total) ([1]; single iv dose 300 mg): 0 (0.0) | Number of Subjects with AEs (%) ([1]; single iv dose 600 mg): 3 (50.0) | Number of Subjects with Drug Related AEs (% total) ([1]; single iv dose 600 mg): 3 (50.0) | Abdominal discomfort, Drug-Related [1, 4]: 0 [0] | Abdominal discomfort, Not Related [1, 4]: 0 [0] | Abdominal discomfort, Total [1, 4]: 0 [0] | Bilirubin total increased, Drug-Related [1, 4]: 1 [1] | Bilirubin total increased, Not Related [1, 4]: 0 [0] | Bilirubin total increased, Total [1, 4]: 1 [1] | Diarrhea, Drug-Related [1, 4]: 0 [0] | Diarrhea, Not Related [1, 4]: 1 [1] | Diarrhea, Total [1, 4]: 1 [1] | Dizziness, Drug-Related [1, 4]: 3 [4] | Dizziness, Not Related [1, 4]: 0 [0] | Dizziness, Total [1, 4]: 3 [4] | Fever, Drug-Related [1, 4]: 0 [0] | Fever, Not Related [1, 4]: 0 [0] | Fever, Total [1, 4]: 0 [0] | Headache, Drug-Related [1, 4]: 0 [0] | Headache, Not Related [1, 4]: 0 [0] | Headache, Total [1, 4]: 0 [0] | Heart rate increased, Drug-Related [1, 4]: 0 [0] | Heart rate increased, Not Related [1, 4]: 1 [1] | Heart rate increased, Total [1, 4]: 1 [1] | Sinus tachycardia, Drug-Related [1, 4]: 0 [0] | Sinus tachycardia, Not Related [1, 4]: 0 [0] | Sinus tachycardia, Total [1, 4]: 0 [0] | Stomatitis, Drug-Related [1, 4]: 0 [0] | Stomatitis, Not Related [1, 4]: 0 [0] | Stomatitis, Total [1, 4]: 0 [0] | Urticaria, Drug-Related [1, 4]: 0 [0] | Urticaria, Not Related [1, 4]: 0 [0] | Urticaria, Total [1, 4]: 0 [0] | proportions of regulatory T cells (Tregs) [2]: can be increased | AUCinf (Single ascending dose; [5]): 665.50 (149.62) ng·h/mL | AUCinf/dose (Single ascending dose; [5]): 19.01 (4.28) ng·h/mL/mg | AUClast (Single ascending dose; [5]): 658.82 (148.39) ng·h/mL | Ae (amount of unchanged drug in urine) (Single ascending dose; [5]): 0.56 (0.22) mg | CL (Single ascending dose; [5]): 54.88 (12.54) L/h | CLR (renal clearance) (Single ascending dose; [5]): 0.84 (0.28) L/h | Cmax (Single ascending dose; [5]): 422.72 (102.10) ng/mL | Cmax/dose (Single ascending dose; [5]): 12.08 (2.92) ng/mL/mg | Vd,ss (Single ascending dose; [5]): 101.33 (26.74) L | Vz (Single ascending dose; [5]): 160.73 (42.91) L | t1/2z (Single ascending dose; [5]): 2.18 (1.01) h | Tmax (Single ascending dose; single iv 35 mg over 0.5 h, n=6, median [min): 0.47 [0.33, 0.50] h | AUCinf (Single ascending dose; [6]): 1947.57 (366.92) ng·h/mL | AUCinf/dose (Single ascending dose; [6]): 25.97 (4.89) ng·h/mL/mg | AUClast (Single ascending dose; [6]): 1940.45 (367.40) ng·h/mL | Ae (amount of unchanged drug in urine) (Single ascending dose; [6]): 1.74 (0.71) mg | CL (Single ascending dose; [6]): 39.77 (8.07) L/h | CLR (renal clearance) (Single ascending dose; [6]): 0.88 (0.26) L/h | Cmax (Single ascending dose; [6]): 1197.77 (173.37) ng/mL | Cmax/dose (Single ascending dose; [6]): 15.97 (2.31) ng/mL/mg | Vd,ss (Single ascending dose; [6]): 91.18 (17.49) L | Vz (Single ascending dose; [6]): 183.32 (61.92) L | t1/2z (Single ascending dose; [6]): 3.21 (0.81) h | Tmax (Single ascending dose; single iv 75 mg over 0.5 h, n=6, median [min): 0.48 [0.33, 0.52] h | AUCinf (Single ascending dose; [7]): 6057.90 (1533.04) ng·h/mL | AUCinf/dose (Single ascending dose; [7]): 40.39 (10.22) ng·h/mL/mg | AUClast (Single ascending dose; [7]): 6029.78 (1520.32) ng·h/mL | Ae (amount of unchanged drug in urine) (Single ascending dose; [7]): 5.31 (1.49) mg | CL (Single ascending dose; [7]): 26.41 (8.03) L/h | CLR (renal clearance) (Single ascending dose; [7]): 0.89 (0.21) L/h | Cmax (Single ascending dose; [7]): 2481.05 (502.31) ng/mL | Cmax/dose (Single ascending dose; [7]): 16.54 (3.35) ng/mL/mg | Vd,ss (Single ascending dose; [7]): 85.17 (15.31) L | Vz (Single ascending dose; [7]): 118.12 (34.25) L | t1/2z (Single ascending dose; [7]): 3.12 (0.40) h | Tmax (Single ascending dose; single iv 150 mg over 0.5 h, n=6, median [min): 0.48 [0.43, 0.50] h | AUCinf (Single ascending dose; [8]): 10,061.82 (3690.15) ng·h/mL | AUCinf/dose (Single ascending dose; [8]): 33.54 (12.30) ng·h/mL/mg | AUClast (Single ascending dose; [8]): 9786.58 (3534.51) ng·h/mL | Ae (amount of unchanged drug in urine) (Single ascending dose; [8]): 8.37 (3.65) mg | CL (Single ascending dose; [8]): 34.28 (15.06) L/h | CLR (renal clearance) (Single ascending dose; [8]): 0.91 (0.45) L/h | Cmax (Single ascending dose; [8]): 4842.02 (1202.57) ng/mL | Cmax/dose (Single ascending dose; [8]): 16.14 (4.01) ng/mL/mg | Vd,ss (Single ascending dose; [8]): 92.52 (15.20) L | Vz (Single ascending dose; [8]): 124.50 (30.65) L | t1/2z (Single ascending dose; [8]): 2.73 (0.76) h | Tmax (Single ascending dose; single iv 300 mg over 0.5 h, n=6, median [min): 0.48 [0.17, 0.50] h | AUCinf (Single ascending dose; [9]): 32,228.35 (11,796.05) ng·h/mL | AUCinf/dose (Single ascending dose; [9]): 53.71 (19.66) ng·h/mL/mg | AUClast (Single ascending dose; [9]): 32,066.88 (11,725.80) ng·h/mL | Ae (amount of unchanged drug in urine) (Single ascending dose; [9]): 25.32 (6.50) mg | CL (Single ascending dose; [9]): 21.34 (9.69) L/h | CLR (renal clearance) (Single ascending dose; [9]): 0.84 (0.20) L/h | Cmax (Single ascending dose; [9]): 10,381.25 (2097.17) ng/mL | Cmax/dose (Single ascending dose; [9]): 17.30 (3.50) ng/mL/mg | Vd,ss (Single ascending dose; [9]): 73.01 (13.20) L | Vz (Single ascending dose; [9]): 81.46 (16.60) L | t1/2z (Single ascending dose; [9]): 2.88 (0.72) h | Tmax (Single ascending dose; single iv 600 mg over 0.5 h, n=6, median [min): 0.50 [0.48, 0.52] h | AUCinf (Single ascending dose; [10]): 10,192.23 (12,791.37) ng·h/mL | AUCinf/dose (Single ascending dose; [10]): 34.52 (16.32) ng·h/mL/mg | AUClast (Single ascending dose; [10]): 10,096.50 (12,719.54) ng·h/mL | Ae (amount of unchanged drug in urine) (Single ascending dose; [10]): 8.26 (9.65) mg | CL (Single ascending dose; [10]): 35.33 (15.66) L/h | CLR (renal clearance) (Single ascending dose; [10]): 0.87 (0.27) L/h | Cmax (Single ascending dose; [10]): 3864.96 (3789.52) ng/mL | Cmax/dose (Single ascending dose; [10]): 15.61 (3.55) ng/mL/mg | Vd,ss (Single ascending dose; [10]): 88.64 (19.42) L | Vz (Single ascending dose; [10]): 133.63 (51.80) L | t1/2z (Single ascending dose; [10]): 2.83 (0.80) h | Tmax (Single ascending dose; single iv, all doses 35-600 mg, Total n=30, median [min): 0.48 [0.17, 0.52] h | no observed adverse event level [3]: 40 mg/kg
